Paper PMC3321547 (Biochemistry, 2009)
Entries after “also recorded” stand apart in the source; their conditions may differ.

What was measured:
[1] = test system: kinesin head domains; settings: ref [6], cited from earlier work
[2] = Sedimentation of single constructs, 25 mM KCl; assay type: physicochemical; settings: A25 buffer, 0.1 mM ATP, 4 °C
[3] = test system: DKH412; test: Inhibition of mADP release; assay type: biochemical, Drosophila
[4] = test system: DKH412; test: Inhibition of basal steady state ATPase of DKH412 head dimer; assay type: biochemical, Drosophila; settings: no added KCl, 7 µM DKH412 monomer
[5] = test system: DKH357; test: Inhibition of basal ATPase of monomeric DKH357; assay type: biochemical, Drosophila; settings: 13.3 µM DKH357
Summary of the method: (§1)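 Heads were Drosophila kinesin residues 1–346 (for the artificial dimer, fused via a TSGG linker to the GCN4-p1 coiled coil) or 1–357. Basal ATPase was run at 25 °C in A25 buffer (pH 6.9) with […], 2 mM PEP and 0.25 mM NADH, coupled to PK/LDH, KCl as indicated. A340 was read, with turbidity correction where needed. Tail-peptide titrations were fit to the quadratic mutual-depletion equation.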

[6] = target: K346SC; test: Inhibition of basal ATPase of artificial dimer K346SC; assay type: biochemical, Drosophila; settings: read-out: Kd, inhibition of basal ATPase; 6 µM K346SC monomer (Fig. 3C)
Summary of the method: as §1

[7] = test system: DKH346; test: Inhibition of basal ATPase of monomeric DKH346; assay type: biochemical, Drosophila; settings: 6.8 µM DKH346 (Fig. 3C)
Summary of the method: as §1

[8] = test system: K357SC; test: Inhibition of artificial dimer K357SC; assay type: biochemical, Drosophila; settings: not shown

With `Nc1ncnc2c1ncn2[C@@H]1O[C@H](COP(=O)(O)OP(=O)(O)O)[C@@H](O)[C@H]1O` [ADP] as the molecule, how does the “rate of release as ADP” value ([1]; basal) read?
Its value is ~ 0.01 s^−1.

Which results are given for `Nc1ncnc2c1ncn2[C@@H]1O[C@H](COP(=O)(O)OP(=O)(O)OP(=O)(O)O)[C@@H](O)[C@H]1O` [ATP]?
Km ([1]; read-out: KM for ATP, basal ATPase, absence of MTs): ~2.5 nM; net ATP binding and hydrolysis rate [1]: ≥ 4e+06 M⁻¹ s⁻¹

Which “s20,w, centrifuged alone” value [2] does the source give for “DKH412: residues 1 to 412 of Drosophila kinesin with C-terminal HisTag; dimeric head construct” here?
Its value is 5.2 S.

For “NF910-952: monomeric Drosophila kinesin tail peptide, residues 910-952, non-fusion version obtained by thrombin cleavage”, which “maximum extent of inhibition of mADP release” value ([3]; 50 mM KCl, 25 °C, pH 6.9, 0.2 µM DKH412) is on record?
The value was 75%.

What about the “maximum inhibition of mADP release” value ([3]; no added KCl, A25 buffer pH 6.9, 25 °C, 0.2 µM DKH412) of the same molecule?
Its value is “over 80%”.

What about the “stoichiometry of inhibition of basal ATPase” value [4] of the same molecule?
Its value is 1 tail peptide per two head peptides.

What about the “inhibition of monomeric DKH357 (in words)” value [5] of the same molecule?
Its value is “only weakly inhibits; also recorded: not strongly inhibited”.

What about the Kd [6] of the same molecule?
Its Kd is 330 nM.

What about the “inhibition of monomeric DKH346 (in words)” value [7] of the same molecule?
Its value is “only poorly inhibited”.

And the “stoichiometry of inhibition of K357SC” value [8]?
Its value is “half-site stoichiometry”.
